A selection: hits, their analogues and other compounds. The true share with any hit is near 0.58%.
TRPML3 ag = human mucolipin-3 channel agonism | hit rate 0.29% among 220,000 | HEK293 TRPML3-YFP, Fluo-8 calcium fluorescence; 100% = the carbachol control signal | AID 1448 | activation, % at 3 µM | Q8TDD5;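 active = activation above its plate's cutoff, the mean activation of the plate's test wells plus 3 SD, cut at about 12% in these data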;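 also: 0% = DMSO only wells and 100% = carbachol wells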
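Material: TRPML3-YFP stable HEK293 cells | Dosing: One concentration, 3 µM nominal, 0.3% DMSO | Timing: 125 s total fluorescence read per well | Technique: Fluo-8 calcium dye fluorescence, ex 470-495, em 515-575 nm | Measure: Percent activation from peak-to-basal fluorescence ratio, scaled between DMSO and carbachol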
OXTR agonist = agonists of human oxytocin receptor; hit rate 0.32% among 320,000; CHO-OTR cells, Fluo-8 calcium fluorescence; normalized: DMSO 0%, oxytocin 100%; activation, % at 3 µM;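 active = activation above the mean of all tested compounds plus 3 SD, cutoff set per screening run, cut at about 20% in these data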;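 also: peak over basal fluorescence ratio from a 100 s FLIPR kinetic read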
V1aR counter = counter-screen for oxytocin receptor agonists: human V1a receptor agonists | P37288 | CHO-V1R cells, Fluo-8 calcium fluorescence, agonist mode; 0% DMSO, 100% 3 nM vasopressin | activation, % at 3 µM | hit rate 0.25% among 320,000 | AID 2797;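 active = activation above the mean activation of all tested compounds plus 3 SD, per screening run, cut at about 20% in these data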;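 also: signal is peak over basal fluorescence ratio across a 100 second FLIPR read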
Target sequence (P37288 whole entry, looked up): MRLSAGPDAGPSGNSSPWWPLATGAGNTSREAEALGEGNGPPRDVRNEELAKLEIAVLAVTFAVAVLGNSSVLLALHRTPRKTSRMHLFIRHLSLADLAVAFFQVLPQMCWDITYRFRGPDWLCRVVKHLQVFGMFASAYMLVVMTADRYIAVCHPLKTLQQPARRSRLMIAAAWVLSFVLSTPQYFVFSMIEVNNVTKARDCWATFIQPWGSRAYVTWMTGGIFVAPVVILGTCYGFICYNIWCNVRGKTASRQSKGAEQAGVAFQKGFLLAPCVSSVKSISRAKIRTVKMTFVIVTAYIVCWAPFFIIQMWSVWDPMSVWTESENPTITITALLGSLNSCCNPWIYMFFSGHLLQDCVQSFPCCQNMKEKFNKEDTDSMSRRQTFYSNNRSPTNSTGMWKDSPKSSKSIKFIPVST
OXTR potentiator = human OXTR potentiation | CHO-OTR cells, Fluo-8 calcium fluorescence, potentiator mode; 0% = oxytocin EC15, 100% = EC100 | P30559 | activation, % at 3 µM | hit rate 0.061% among 320,000;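 active = activation above that plate's cutoff, the mean activation of tested compounds plus 3 SD, cut at about 6.6% in these data, passing the limit was not always enough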;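 also: 100% uses oxytocin at 75 nM as the full agonist control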
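Assay system: CHO-OTR cells, human receptor / Also added: oxytocin at about EC15, sub-maximal agonist stimulus / Dosing: single dose, 3.0 µM nominal final compound concentration / Incubation: 6 min pre-incubation, 100 s read / Technique: Fluo-8 calcium dye fluorescence / Read-out: % activation vs EC15 and EC100 oxytocin / Benchmarks: EC15 oxytocin low, 75 nM oxytocin high / Replicates: singlicate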
TRPN1 ag = zebrafish TRPN1 (NompC) channel agonism. HEK293 zebrafish TRPN1-YFP, Fluo-8 calcium fluorescence; 100% = response to 87 µM carbachol. hit rate 0.18% among 220,000. AID 1424. activation, % at 3 µM;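 active = activation above its plate's cutoff, the mean activation of test wells on that plate plus 3 SD, cut at about 19% in these data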;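 also: 0% = DMSO alone and 100% = 87 µM carbachol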
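Material: zebrafish TRPN1-YFP in HEK293 cells; Doses: single test compound dose, 3 µM nominal, 0.3% DMSO; Timing: dye loading 1 h at 37 °C, then 30 min room temperature; Technique: intracellular calcium fluorescence with Fluo-8; Benchmarks: high carbachol 87 µM, low DMSO alone.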
Active calls of the source: *.

CCOc1cc(/C=C2\SC(=S)N(NS(=O)(=O)c3ccc(C)cc3)C2=O)ccc1O was read as OXTR agonist 13, V1aR counter 16 and OXTR potentiator -14.
O=C(NNC(=S)NC(=O)C12CC3CC(CC(C3)C1)C2)c1ccncc1 was read as TRPML3 ag 54*, OXTR agonist 61*, V1aR counter 71*, OXTR potentiator -14 and TRPN1 ag 85*.
For CCn1c(=O)c(C(=O)NNC(=O)c2ccccc2Cl)c(O)c2ccccc21 the results were OXTR agonist 22*, V1aR counter 41* and OXTR potentiator -15.
CCOc1ccc(-c2c(C(=O)N/N=C(\C)c3ccccc3OC)nnn2-c2nonc2N)cc1 was read as OXTR agonist -1, V1aR counter 0 and OXTR potentiator -19.
N#Cc1ccc(OCC(=O)N2CCN(c3ccc(C(F)(F)F)cn3)CC2)cc1 was read as OXTR agonist 11, V1aR counter 10 and OXTR potentiator -12.
`COc1cccc(-c2c(C(=O)N/N=C(\C)c3cccs3)nnn2-c2nonc2N)c1` gave OXTR agonist 44*, V1aR counter 60* and OXTR potentiator -7.
`CN1CCC/C1=C/C=C1\SC(=S)NC1=O` gave TRPML3 ag 10, OXTR agonist 46*, V1aR counter 24*, OXTR potentiator -12 and TRPN1 ag 11.
For COc1ccc2[nH]c3c(NCCC4=CCCCC4)ncnc3c2c1 the results were TRPML3 ag 9 and TRPN1 ag 20*.
`COc1cc(C)nc(N(Cc2ccccc2)S(=O)(=O)c2ccccc2)n1` gave TRPML3 ag 7, OXTR agonist -2, V1aR counter -1, OXTR potentiator -14 and TRPN1 ag 0.
O=C(NCc1ccco1)c1sc(=S)n2c1[nH]c(=O)c1ccccc12 was read as TRPML3 ag 1, OXTR agonist 24*, V1aR counter 21*, OXTR potentiator -11 and TRPN1 ag 3.
COc1cc(OC)cc(-c2c(-c3cccs3)c3cc(-c4ccc(CN5CCOCC5)cc4)ccc3n2C)c1 was read as OXTR agonist 2, V1aR counter 1 and OXTR potentiator 0.
For O=[N+]([O-])c1ccc(/C=C/C2=NN(c3ccccc3)C(c3ccco3)C2)o1 (stereo unspecified) the results were TRPML3 ag 21* and TRPN1 ag 23*.
For O=C(NC(Nc1nc2ccc([N+](=O)[O-])cc2s1)(C(F)(F)F)C(F)(F)F)c1ccccc1Cl the results were TRPML3 ag 23*, OXTR agonist 2, V1aR counter 5, OXTR potentiator -11 and TRPN1 ag 23*.
Screening O=C1CCN2C=Nc3cccc4ccc1c2c34 returned TRPML3 ag 8, OXTR agonist 38*, V1aR counter 29*, OXTR potentiator -14 and TRPN1 ag 7.
`COc1ccccc1NC(=O)Cn1nc(-c2ccc(Cl)cc2)c2ccccc2c1=O` gave TRPML3 ag 0, OXTR agonist -2, V1aR counter 2, OXTR potentiator -13 and TRPN1 ag -2.
`C/C(=N\Nc1ccc(C(=O)O)cc1)c1ccc(Cl)s1` gave OXTR agonist 24*, V1aR counter 34* and OXTR potentiator -16.
For Cc1cc(/C=C2/C(=N)N3C(=NC2=O)SN=C3S(C)(=O)=O)c(C)n1-c1ccc(F)cc1 the results were TRPML3 ag 0, OXTR agonist 2, V1aR counter 2, OXTR potentiator -13 and TRPN1 ag 1.
`CCOc1ccc(S(=O)(=O)Nc2nc3ccccc3nc2-n2ccc(=NC(=O)c3ccccc3C)cc2)cc1` gave TRPML3 ag 14*, OXTR agonist 1, V1aR counter 4, OXTR potentiator -6 and TRPN1 ag 37*.
For O=C(Nc1cccc(Cl)c1)Nc1cccc(Cl)c1 the results were TRPML3 ag 5, OXTR agonist 14, V1aR counter 9, OXTR potentiator -22 and TRPN1 ag 10.
`CN(C)C=Nc1c(Br)cc(Br)c2nonc12` gave TRPML3 ag 8, OXTR agonist 106*, V1aR counter 84*, OXTR potentiator -17 and TRPN1 ag 8.
Screening CC(C)c1ccc(NC2CCCN(C(=O)c3cccs3)C2)cc1 (stereo unspecified) returned OXTR agonist 0, V1aR counter 2 and OXTR potentiator -6.
Screening COc1ccc(C(=O)NC2CCN(Cc3c(F)cccc3Cl)CC2)cc1OC returned OXTR agonist 2, V1aR counter 0 and OXTR potentiator 2.
`COc1ccc(C2CC3(CC(C)(C)NC(SC)=N3)Oc3cc(O)cc(C)c32)cc1` (stereo unspecified) gave TRPML3 ag 1, OXTR agonist 39*, V1aR counter 51*, OXTR potentiator -10 and TRPN1 ag 1.
Screening Cn1cc(C2=C(c3ccc(Cl)cc3Cl)C(=O)NC2=O)c2ccccc21 returned OXTR agonist 29*, V1aR counter 31* and OXTR potentiator -11.
For CCCCn1c(SCC(=O)Nc2nnc(C)s2)nnc1-c1ccncc1 the results were TRPML3 ag 1, OXTR agonist -1, V1aR counter 1, OXTR potentiator -4 and TRPN1 ag -1.
COC(=O)/C=C1\NC(=O)C(C)S1 (stereo unspecified) was read as TRPML3 ag 0, OXTR agonist 0, V1aR counter 2, OXTR potentiator -6 and TRPN1 ag -1.
`CC(=O)c1ccc(S(=O)(=O)Nc2ccc(-n3c(C)nc4ccccc4c3=O)cc2)cc1` gave OXTR agonist 4, V1aR counter 6 and OXTR potentiator -6.
Screening O=C1c2cccc3c(O)ccc(c23)C(=O)N1Cc1ccccc1 returned TRPML3 ag 120*, OXTR agonist 302*, V1aR counter 345*, OXTR potentiator -22 and TRPN1 ag 146*.
For COc1ccccc1C(=O)NNC(=S)NC(=O)c1sc2ccccc2c1Cl the results were TRPML3 ag 2, OXTR agonist 49*, V1aR counter 34*, OXTR potentiator -12 and TRPN1 ag 1.
Screening COc1ccc(C2NCCc3c2[nH]c2ccccc32)cc1CN1CCc2cc(OC)c(OC)cc2C1C (stereo unspecified) returned TRPML3 ag 5 and TRPN1 ag 11.
O=C(NCC1CCCO1)c1ccc(NC(=O)c2ccc([N+](=O)[O-])cc2)cc1 (stereo unspecified) was read as OXTR agonist 0, V1aR counter 1 and OXTR potentiator -10.
For Cc1ccccc1NC(=O)CN1C(=O)N/C(=C\c2ccc(N3CCOCC3)c(F)c2)C1=O the results were TRPML3 ag 1, OXTR agonist 2, V1aR counter 0, OXTR potentiator 9.9* and TRPN1 ag 1.
Screening CCOC(=O)C1CCCN(C2=NC(=O)/C(=C/c3ccc(OC)cc3)S2)C1 (stereo unspecified) returned OXTR agonist -2, V1aR counter 1 and OXTR potentiator -2.
O=c1nc(SCc2cccc(C(F)(F)F)c2)nc2ccccn12 was read as TRPML3 ag 0, OXTR agonist 0, V1aR counter 1, OXTR potentiator -20 and TRPN1 ag 0.

Source: PubChem
